Published values of several laboratories.
Compare with care: the assays were run in different laboratories.
Target: Serine/threonine-protein kinase 38-like (STK38L, Homo sapiens, UniProt Q9Y2H1)

Cn1c2c(c3ccc(Cl)c(Cl)c31)C(C#N)C1(CCOCC1)NC2=O (centres unmarked)  ΔTm (thermal stability; DSF; 10 µM): -0.2 °C
O=C(O)[C@@H]1[C@@H](Cn2nnc3ccccc3c2=O)CC[C@H]1C(=O)c1ccc(OCCC2CCOCC2)cc1  remaining binding (binding; competition with immobilised ligand; 1 µM): 100%
Cc1sc(C(=O)NC2COC2)cc1-n1cc(NC(=O)Nc2c(F)cccc2Cl)cn1  remaining activity (enzyme activity; inhibitor; 10 µM): 95.1%
Cn1c2c(c3ccc(Cl)c(Cl)c31)C(C#N)C(C)(C)NC2=O (centres unmarked)  ΔTm (thermal stability; DSF; 10 µM): -0.1 °C
CN(C)c1ncnc(-c2ccc3nc(Nc4cc(CN5CCN(C(=O)CC(F)(F)F)CC5)ccn4)[nH]c3c2)c1Cl  remaining binding (cell-free assay; competition with immobilised ligand; 1 µM): 74%
COc1cc(Cl)c(C(=O)N[C@@H](CN[C@H]2CC[C@@H](N)CC2)Cc2ccc(C#N)cc2)cc1-c1ccc(CN[C@H](C)c2ccc(C)cc2)o1  remaining activity (enzyme activity; inhibitor; 1 µM): 91%
CN1CCC2(CC1)NC(=O)c1c(c3ccc(Cl)c(Cl)c3n1C)C2C#N (racemic)  ΔTm (thermal stability; DSF; 10 µM): 0 °C
Cc1c(C(=O)O)cc(-c2ccc(C3CCNCC3)cc2)c2ccc(-c3ccc(C(F)(F)F)cc3)cc12  remaining binding (binding; competition with immobilised ligand; 1 µM): 100%
Cc1ccc(C(=O)Nc2ccc(CN3CCN(C)CC3)c(C(F)(F)F)c2)cc1C#Cc1cnc2cccnn12  remaining activity (enzyme activity; 23.5 nM): 99%
Cn1c2c(c3ccc(Cl)c(Cl)c31)C(C#N)C1(CCN(C(=O)OC(C)(C)C)CC1)NC2=O (racemic)  ΔTm (thermal stability; DSF; 10 µM): -0.1 °C
CCN1CCN(Cc2ccc(NC(=O)c3ccc(C)c(Oc4ccnc5[nH]ccc45)c3)cc2C(F)(F)F)CC1  inhibition (target engagement in cells; inhibitor; chemoproteomics; Huh-7; 1 µM): -11.8%
CN(C(=O)c1ccccc1)c1cc(N(C)c2ccc3c(c2)CCc2ccc(C(=O)NCCN4CCOCC4)cc2C3=O)ccc1F  remaining binding (cell-free assay; competition with immobilised ligand; 1 µM): 47%
CNc1cc(Oc2cc(C(=O)Nc3cc(N4CCN(C)CC4)cc(C(F)(F)F)c3)ccc2C)ncn1  inhibition (target engagement in cells; inhibitor; chemoproteomics; Huh-7; 1 µM): -35.6%
COCCOc1nc(-c2ccc(Cl)nc2)nc2c1CN(C(=O)c1ncn3ccccc13)CC2  remaining binding (cell-free assay; competition with immobilised ligand; 0.1 µM): 100%
O=C(Nc1cnn(-c2csc(C(=O)NC3COC3)c2)c1)Nc1ccccc1Cl  remaining activity (enzyme activity; inhibitor; 5 µM): 103%
CN(C)C(=O)Cn1cc(-c2nc([C@@](C)(c3ccc(-c4cnc(N)nc4)cc3)C3CC3)no2)cn1  remaining binding (binding; competition with immobilised ligand; 1 µM): 91%
N#CC1c2c([nH]c3c(Cl)c(Cl)ccc23)C(=O)NC12CCCCC2 (racemic)  ΔTm (thermal stability; DSF; 10 µM): 0.2 °C
COc1cc(-c2cc(-c3ccc(N4CCNCC4)cc3)cnc2C)cc(OC)c1OC  inhibition (enzyme activity; inhibitor; 1 µM): 0%
Cn1c2c(c3ccc(Cl)c(Cl)c31)C(C#N)C1(CCNCC1)NC2=O (racemic)  ΔTm (thermal stability; DSF; 10 µM): -0.2 °C
CC/C(=N\NC(=O)NCc1cccc(O)c1)c1ccc(O)c(C)c1O  inhibition (enzyme activity; inhibitor; 0.1 µM): 19.5%
